Values after ≈ are worked out from the molar mass of the structure shown. Active and inactive are the calls of the source. The calls are words filed in the database; no cut-off is given here.
Columns and labels:
Staphylococcus aureus [1] = experiment: Antimicrobial activity against […] Staphylococcus aureus MTCC 96 at 1 mg/disc after 24 hrs by disc diffusion assay; format: functional
Procedure, shortened: (§1)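 Disc diffusion on Mueller Hinton agar. Inoculum was grown in MHB for 24 h at 37 °C, swabbed onto the plates and dried for 10 min. Discs with 1 mg compound were left 30 min at room temperature for diffusion, then incubated at 37 °C for 24 h. Inhibition zone was read in mm; run twice. Solvent was the negative control, streptomycin the positive control.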

Micrococcus luteus [2] = experiment: Antimicrobial activity against Micrococcus luteus MTCC 106 at 1 mg/disc after 24 hrs by disc diffusion assay; format: functional; procedure, shortened: as §1
Salmonella typhimurium [3] = experiment: Antimicrobial activity against Salmonella typhimurium MTCC 1251 after 24 hrs by two fold dilution method; format: functional, Salmonella enterica subsp. enterica serovar Typhimurium; conditions: Salmonella enterica, MTCC 1251, 24 h
Procedure, shortened: (§2)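 Broth two-fold serial dilution in 96-well plates from 1000 to 7.81 µg/mL, compound in DMSO (2%). Inoculum was grown in MHB for 24 h at 37 °C; plates were incubated 24 h at 37 °C. 5 µL of broth was spotted onto MHA; MIC was the lowest concentration with no visible growth on agar. Streptomycin was the positive control.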

Staphylococcus aureus [4] = experiment: Antimicrobial activity against Staphylococcus aureus MTCC 96 at 1 mg/disc after 24 hrs by disc diffusion assay; format: functional; procedure, shortened: as §1
Staphylococcus aureus [5] = experiment: Antimicrobial activity against Staphylococcus aureus MTCC 96 after 24 hrs by two fold dilution method; format: functional; conditions: MTCC 96, 24 h; procedure, shortened: as §2
Micrococcus luteus [6] = experiment: Antimicrobial activity against Micrococcus luteus MTCC 106 after 24 hrs by two fold dilution method; format: functional; conditions: MTCC 106, 24 h; procedure, shortened: as §2
Proteus vulgaris [7] = experiment: Antimicrobial activity against Proteus vulgaris MTCC 1771 at 1 mg/disc after 24 hrs by disc diffusion assay; format: functional; procedure, shortened: as §1
Bacillus subtilis [8] = experiment: Antimicrobial activity against Bacillus subtilis MTCC 441 after 24 hrs by two fold dilution method; format: functional; conditions: MTCC 441, 24 h; procedure, shortened: as §2
Shigella flexneri [9] = experiment: Antimicrobial activity against Shigella flexneri MTCC 1457 at 1 mg/disc after 24 hrs by disc diffusion assay; format: functional; procedure, shortened: as §1
Klebsiella aerogenes [10] = experiment: Antimicrobial activity against Enterobacter aerogenes MTCC 111 after 24 hrs by two fold dilution method; format: functional; conditions: MTCC 111, 24 h; procedure, shortened: as §2
Klebsiella aerogenes [11] = experiment: Antimicrobial activity against Enterobacter aerogenes MTCC 111 at 1 mg/disc after 24 hrs by disc diffusion assay; format: functional; procedure, shortened: as §1
Klebsiella pneumoniae [12] = experiment: Antimicrobial activity against Klebsiella pneumoniae MTCC 109 after 24 hrs by two fold dilution method; format: functional; conditions: MTCC 109, 24 h; procedure, shortened: as §2
Shigella flexneri [13] = experiment: Antimicrobial activity against Shigella flexneri MTCC 1457 after 24 hrs by two fold dilution method; format: functional; conditions: MTCC 1457, 24 h; procedure, shortened: as §2
[14] = test system: Salmonella enterica subsp. enterica serovar Paratyphi B; experiment: Antimicrobial activity against Salmonella paratyphi B at 1 mg/disc after 24 hrs by disc diffusion assay; format: functional; procedure, shortened: as §1
Staphylococcus aureus [15] = experiment: Antimicrobial activity against methicillin-resistant Staphylococcus aureus MTCC 96 after 24 hrs by two fold dilution method; format: functional; conditions: MTCC 96, 24 h; procedure, shortened: as §2
Pseudomonas aeruginosa [16] = experiment: Antimicrobial activity against Pseudomonas aeruginosa MTCC 741 after 24 hrs by two fold dilution method; format: functional; conditions: MTCC 741, 24 h; procedure, shortened: as §2
Proteus vulgaris [17] = experiment: Antimicrobial activity against Proteus vulgaris MTCC 1771 after 24 hrs by two fold dilution method; format: functional; conditions: MTCC 1771, 24 h; procedure, shortened: as §2
Salmonella typhimurium [18] = experiment: Antimicrobial activity against Salmonella typhimurium MTCC 1251 at 1 mg/disc after 24 hrs by disc diffusion assay; format: functional, Salmonella enterica subsp. enterica serovar Typhimurium; procedure, shortened: as §1
[19] = test system: Salmonella enterica subsp. enterica serovar Paratyphi B; experiment: Antimicrobial activity against Salmonella paratyphi B after 24 hrs by two fold dilution method; format: functional; procedure, shortened: as §2
Pseudomonas aeruginosa [20] = experiment: Antimicrobial activity against Pseudomonas aeruginosa MTCC 741 at 1 mg/disc after 24 hrs by disc diffusion assay; format: functional; procedure, shortened: as §1
Bacillus subtilis [21] = experiment: Antimicrobial activity against Bacillus subtilis MTCC 441 at 1 mg/disc after 24 hrs by disc diffusion assay; format: functional; procedure, shortened: as §1
Klebsiella pneumoniae [22] = experiment: Antimicrobial activity against Klebsiella pneumoniae MTCC 109 at 1 mg/disc after 24 hrs by disc diffusion assay; format: functional; procedure, shortened: as §1
Malassezia pachydermatis [23] = experiment: Antimicrobial activity against Malassezia pachydermatis at 1 mg/disc after 24 hrs by disc diffusion assay; format: functional
Candida albicans [24] = experiment: Antimicrobial activity against Candida albicans MTCC 227 at 1 mg/disc after 24 hrs by disc diffusion assay; format: functional
Malassezia pachydermatis [25] = experiment: Antimicrobial activity against Malassezia pachydermatis after 48 to 72 hrs by two fold dilution method; format: functional
Procedure, shortened: (§3)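 Yeast was grown in Sabouraud dextrose broth at 28 °C for 48 h and tested per CLSI reference methods. Two-fold serial dilutions from 1000 to 7.81 µg/mL, compound in DMSO (2%), in 96-well plates, incubated 48–72 h at 28 °C. MIC was the lowest concentration with no visible fungal growth. Ketoconazole was the positive control.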

Candida albicans [26] = experiment: Antimicrobial activity against Candida albicans MTCC 227 after 48 to 72 hrs by two fold dilution method; format: functional; procedure, shortened: as §3

SMILES	inhibition zone (IZ) (Staphylococcus aureus [1])	inhibition zone (IZ) (Micrococcus luteus [2])	inhibition zone (IZ) (Staphylococcus aureus [4])	inhibition zone (IZ) (Proteus vulgaris [7])	inhibition zone (IZ) (Shigella flexneri [9])	inhibition zone (IZ) (Klebsiella aerogenes [11])	inhibition zone (IZ) [14]	inhibition zone (IZ) (Salmonella typhimurium [18])	inhibition zone (IZ) (Pseudomonas aeruginosa [20])	inhibition zone (IZ) (Bacillus subtilis [21])	inhibition zone (IZ) (Klebsiella pneumoniae [22])	inhibition zone (IZ) (Malassezia pachydermatis [23])	inhibition zone (IZ) (Candida albicans [24])	further results
CN[C@@H]1[C@H](O[C@H]2[C@H](O[C@H]3[C@H](O)[C@@H](O)[C@H](N=C(N)N)[C@@H](O)[C@@H]3N=C(N)N)O[C@@H](C)[C@]2(O)C=O)O[C@@H](CO)[C@H](O)[C@H]1O [STREPTOMYCIN]	30 mm	26 mm	14 mm	30 mm	30 mm	22 mm	30 mm	18 mm	30 mm	30 mm	20 mm			MIC (Salmonella typhimurium [3]): 30 µg/mL (≈ 51.6 µM); MIC (Staphylococcus aureus [5]): 6.25 µg/mL (≈ 10.7 µM); MIC (Micrococcus luteus [6]): 6.25 µg/mL (≈ 10.7 µM); MIC (Bacillus subtilis [8]): 6.25 µg/mL (≈ 10.7 µM); MIC (Klebsiella aerogenes [10]): 25 µg/mL (≈ 43 µM); MIC (Klebsiella pneumoniae [12]): 6.25 µg/mL (≈ 10.7 µM); MIC (Shigella flexneri [13]): 6.25 µg/mL (≈ 10.7 µM); MIC (Staphylococcus aureus [15]): 6.25 µg/mL (≈ 10.7 µM); MIC (Pseudomonas aeruginosa [16]): 25 µg/mL (≈ 43 µM); MIC (Proteus vulgaris [17]): 25 µg/mL (≈ 43 µM); MIC [19]: 62.5 µg/mL (≈ 107 µM)
CC[C@H](C)N[C@H](C)[C@@H](O)c1ccccc1.Cl (mixture of isomers)	inactive	10 mm	inactive	10 mm	inactive	inactive	inactive	10 mm	10 mm	inactive	inactive	10 mm	inactive	
CC[C@@H](C)N[C@@H](C)[C@H](O)c1ccccc1.Cl (mixture of isomers)	inactive	inactive	10 mm	inactive	inactive	inactive	10 mm	10 mm	inactive	inactive	inactive	inactive	inactive	
CC(=O)N1CCN(c2ccc(OCC3COC(Cn4ccnc4)(c4ccc(Cl)cc4Cl)O3)cc2)CC1 (configuration not stated) [KETOCONAZOLE]												26 mm	28 mm	MIC (Malassezia pachydermatis [25]): 25 µg/mL (≈ 47 µM); MIC (Candida albicans [26]): 25 µg/mL (≈ 47 µM)

— ChEMBL document CHEMBL3352188, “Synthesis, antimicrobial and molecular docking studies of enantiomerically pure N-alkylated β-amino alcohols from phenylpropanolamines” (2014)
